SMILES strings stand for the structures. Where “and” joins values, the source holds several entries; their conditions need not be identical. Equal values may be shown once. Calls of active or inactive are those of the source. No cut-off for these calls is given here. Some results are limits rather than exact numbers.

The values below come from ChEMBL document CHEMBL1124858, “Methylsulfamic acid esters. A new chemical class of oral antiarthritic agents” (1990).

For experiment [1], the species on record is Rattus norvegicus. Nature of the experiment: 32-day X-ray(0= normal to 10= maximum joint destruction) was determined. The format is functional. In a few lines:
(§1)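 Adjuvant-induced arthritic rats were dosed orally once daily from day 18 through day 50 after adjuvant injection, on a therapeutic regimen. The uninjected joint was X-rayed and scored blind at 32 days on an arbitrary scale from 0 (normal) to 10 (maximum joint destruction). Values are mean ± SD, compared with vehicle control by Dunnett's t test (p < 0.05).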

The species named for experiment [2] is Rattus norvegicus. Nature of the experiment: Weight change of rat was determined; Not significant. The format is functional, organism-based. Summed up: (§2)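 In adjuvant arthritic rats dosed orally from day 18 through day 50 post adjuvant injection, weight change was compared with vehicle control by Dunnett's t test.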
Experiment [3] concerns Rattus norvegicus. Nature of the experiment: Evaluated for the adjuvant-induced arthritis edema of uninjected paw on 11-day after 10 mg/kg dose of peroral administration of the compound. Particulars: route oral.
Experiment [4] concerns Rattus norvegicus. Description: Evaluated for the adjuvant-induced arthritis edema of uninjected paw on 32-day after 10 mg/kg dose of peroral administration of the compound. Particulars: route oral.
For experiment [5], the system named is Mus musculus. Nature of the experiment: Evaluated for the Delayed type hypersensitivity (DTH) response to methylated BSA (mBSA) in sensitive mice at a dose of 31.6.00 mg/kg after peroral administration. Type of experiment: functional. In a few lines:
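Delayed-type hypersensitivity in mice: sensitized to mBSA on day 0, dosed orally on days 4, 5, 6 and 7, then challenged with mBSA in the left hind paw on day 7. Paw weight was measured 24 h after challenge. n = 10 per group. Result is % change from sensitized positive control, by Dunnett's t test. Negative control received Freund's complete adjuvant without mBSA.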

The test system of experiment [6] is Rattus norvegicus. Nature of the experiment: Evaluated for the […] on 32-day after 10 mg/kg dose of peroral administration of the compound. Type of experiment: functional. Particulars: route oral. Summed up: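 Adjuvant-induced arthritic rat model with oral dosing from day 18 through day 50 post adjuvant. Edema was the volume change of the uninjected hind paw. The 11-day Δ is day 29 volume minus day 18 volume; the 32-day Δ is day 50 minus day 18. Values are mL ± SD against a vehicle control, by Dunnett's t test (p < 0.05).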

Experiment [7] has as its system Rattus norvegicus. Nature of the experiment: Evaluated for the carrageenan-induced pleural volume in rats at a dose of 100 mg/kg after peroral administration. The format is functional. The settings on record: route oral. In a few lines: (§3)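 Carrageenan-induced pleurisy in rats, Evans blue pleural effusion assay. Twenty oral doses, one per day, were given before carrageenan challenge. Pleural volume is mL ± SD, n = 6 per group, with % change from control and Dunnett's t test (p < 0.05).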

Experiment [8] has as its system Rattus norvegicus. Description: Evaluated for the carrageenan-induced pleural volume in rats at a dose of 4 mg/kg after peroral administration. The format is functional. The settings on record: route oral. In a few lines:
as §3

Experiment [9] concerns Rattus norvegicus. Description: Evaluated for the adjuvant-induced arthritis edema of uninjected paw on 11-day after 1 mg/kg dose of peroral administration of the compound. Particulars: route oral.
Experiment [10] relates to Rattus norvegicus. Nature of the experiment: Evaluated for the adjuvant-induced arthritis edema of uninjected paw on 32-day after 1 mg/kg dose of peroral administration of the compound. The settings on record: route oral.
For experiment [11], the system named is Rattus norvegicus. Nature of the experiment: Evaluated for the adjuvant-induced arthritis edema of uninjected paw on 11-day after 3.16 mg/kg dose of peroral administration of the compound. The settings on record: route oral.
Experiment [12] concerns Rattus norvegicus. Nature of the experiment: Evaluated for the adjuvant-induced arthritis edema of uninjected paw on 32-day after 3.16 mg/kg dose of peroral administration of the compound. Particulars: route oral.
In experiment [13] the test system is Rattus norvegicus. Nature of the experiment: Evaluated for the adjuvant-induced arthritis edema of uninjected paw on 11-day after 31.6 mg/kg dose of peroral administration of the compound. Particulars: route oral.
For experiment [14], the system named is Rattus norvegicus. Description: Evaluated for the adjuvant-induced arthritis edema of uninjected paw on 32-day after 31.6 mg/kg dose of peroral administration of the compound. Particulars: route oral.
Experiment [15] concerns Mus musculus. Nature of the experiment: Evaluated for the delayed type hypersensitivity (DTH) response to methylated BSA (mBSA) in sensitive mice after peroral administration of 50 mg/kg. The settings on record: route oral. Type of experiment: functional. Summed up: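 Mice were sensitized to mBSA on day 0, dosed orally on days 4, 5, 6 and 7, and challenged with mBSA in the left hind paw on day 7. Paw weight was measured 24 h after challenge, with 10 mice per group. Negative controls received Freund's complete adjuvant without mBSA.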

The subject of experiment [16] is Rattus norvegicus. Description: Evaluated for the carrageenan-induced pleural volume in rats at a dose of 3.16 mg/kg after peroral administration. Type of experiment: functional. Particulars: route oral. Summed up:
as §3

The species named for experiment [17] is Rattus norvegicus. Nature of the experiment: Weight change of rat was determined; + = significant increase in weight change from control. Type of experiment: functional, organism-based. Summed up:
as §2

The species named for experiment [18] is Rattus norvegicus. Description: X-rays scored on an arbitrary (0=normal to 10=max. joint destruction) scale in a blinded manner was determined; 32-day X-ray. The format is functional. In a few lines: as §1
Experiment [19] deals with Rattus norvegicus. Description: Evaluated for the adjuvant-induced arthritis edema of uninjected paw on 11-day after 100 mg/kg dose of peroral administration of the compound. Particulars: route oral.
For experiment [20], the system named is Rattus norvegicus. Nature of the experiment: Evaluated for the adjuvant-induced arthritis edema of uninjected paw on 32-day after 100 mg/kg dose of peroral administration of the compound. Particulars: route oral.

With `CNS(=O)(=O)OC[C@@H](COc1ccccc1OC)OS(=O)(=O)NC`, the Score in the experiment filed under Rattus norvegicus [1] was <4.96 and 6.64. Further, in the experiment listed under Rattus norvegicus [2], the Weight change result is “inactive”. The Edema is <-0.33 mL with Rattus norvegicus [3] and <-0.46 mL with Rattus norvegicus [4].

As for `CNS(=O)(=O)OCC(COc1ccccc1OC)OS(=O)(=O)NC` (stereo unspecified), in the experiment with Mus musculus [5], the Paw weight is listed as 179 mg. In addition, the Edema in the experiment with Rattus norvegicus [6] is -0.41 mL and <-0.42 mL and <-0.61 mL; with Rattus norvegicus [9] it was 0.1 mL; with Rattus norvegicus [10] it was <-0.23 mL; in the experiment on Rattus norvegicus [3] it was <-0.39 mL; in the experiment with Rattus norvegicus [11] it was <-0.14 mL; in the experiment on Rattus norvegicus [12], <-0.38 mL. For the same compound, the Pleural volume is 4.92 mL with Rattus norvegicus [7] and 5.2 mL in the experiment with Rattus norvegicus [8]. The Score in the experiment listed under Rattus norvegicus [1] was <5.82 and <5.77 and <6.9 and 7.8. Besides, in the experiment listed under Rattus norvegicus [2], the Weight change result is “inactive”.

In the experiment listed under Rattus norvegicus [1], `CNS(=O)(=O)OC[C@H](COc1ccccc1OC)OS(=O)(=O)NC` had a Score of 7.86. Moreover, the Edema was 0.16 mL in the experiment with Rattus norvegicus [13] and -0.03 mL in the experiment on Rattus norvegicus [14].

Turning to `O=P1(N(CCCl)CCCl)NCCCO1` (stereo unspecified) [CYCLOPHOSPHAMIDE ANHYDROUS], in the experiment with Mus musculus [15], the Paw weight stood at 153 mg.

Consider `COc1ccc2c(c1)c(CC(=O)O)c(C)n2C(=O)c1ccc(Cl)cc1` [INDOMETHACIN], for which the Pleural volume in the experiment on Rattus norvegicus [16] was found to be 3.5 mL. The Score in the experiment listed under Rattus norvegicus [1] was 3.54 and <4.07 and <3.8 and <4.04. Besides, the Weight change result in the experiment filed under Rattus norvegicus [17] is “Active”.

For the compound `COc1ccccc1OCC(O)CO` (stereo unspecified) [GUAIFENESIN], in the experiment listed under Rattus norvegicus [18], the Score was found to be 8.83. Moreover, the Weight change result in the experiment filed under Rattus norvegicus [2] is “inactive”. Also, the figures for the Edema in the experiment with Rattus norvegicus [19] and in the experiment on Rattus norvegicus [20] were 0.07 mL and -0.4 mL, respectively.
